What is called Ki is a measure of affinity in units of concentration, obtained from inhibition or displacement. What is called EC50 is the concentration that produces a half-maximal response.

The record followed here is ChEMBL document CHEMBL1136835, “CB2 selective sulfamoyl benzamides: optimization of the amide functionality” (Bioorg Med Chem Lett, 2009).

Data set [1] addresses T1, Cannabinoid receptor 2 (Homo sapiens, UniProt P34972). As to the kind of experiment: Displacement of [3H]CP-55940 from human cloned CB2 receptor by scintillation spectrometry. In outline:
(§1)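 Cloned human CB1 or CB2 receptor membranes incubated with 0.2–0.6 nM [3H]CP55940 in 50 mM Tris–HCl pH 7.0 with 5.0 mM MgCl2, 1.0 mM EGTA and 1.0 mg/ml fatty-acid-free BSA. CB2 ran 60 min at room temperature and CB1 120 min at 30 °C. Samples filtered through PEI/BSA-soaked GF/C filters and rinsed six times with cold buffer. Counted by scintillation, with nonspecific binding defined by WIN55212-2. Ki is the geometric mean of at least three determinations.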

Data set [2] has as its target T2, Cannabinoid receptor 1 (Homo sapiens, UniProt P21554). The data set is described as follows: Displacement of [3H]CP-55940 from human cloned CB1 receptor by scintillation spectrometry. In outline: as §1
Data set [3] deals with T1, Cannabinoid receptor 2. The data set is described as follows: Agonist activity at human cloned CB2 receptor assessed as stimulation of [35S]GTPgammaS binding. Background: Binding of GTPγS marks nucleotide exchange on a G protein.
The species entered for data set [4] is Homo sapiens. As to the kind of experiment: Ratio of Ki for human cloned CB1 receptor to Ki for human cloned CB2 receptor. Summed up:
as §1

Data set [5] concerns the target T2, Cannabinoid receptor 1. The data set is described as follows: Displacement of [3H]CP-55940 from human cloned CB1 receptor at 10 uM by scintillation spectrometry. For orientation: Displacement assays read how much labelled ligand stays bound in the presence of the test substance.
A short description of data set [6]: Metabolic stability in human liver microsomes after 30 mins. In kind it is ADME, Microsome. The following applies: read-out: Stability. In general terms: Microsomes from liver hold many membrane-bound enzymes, among them those of drug oxidation.
The test system of data set [7] is Rattus norvegicus. As to the kind of experiment: Antiallodynic activity in rat hind paw incisional model assessed as mechanical paw-withdrawal threshold at 30 mg/kg, ip after 30 mins relative to control. In kind it is functional. The settings on record: route intraperitoneal. Summed up: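 Rat hindpaw incision model. Mechanical paw-withdrawal threshold measured on the left hindpaw, 30 min after ip dosing at 30 mg/kg. N = 8 per group. Compared with the vehicle-treated group.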

Data set [8] relates to Rattus norvegicus. As to the kind of experiment: Antiallodynic activity in rat hind paw incisional model assessed as mechanical paw-withdrawal threshold at 300 mg/kg, po after 120 mins in presence of aminobenzotriazole relative to aminobenzotriazole-treated control. Type of data set: functional. Summed up: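 Rat hindpaw incision model. Rats pretreated with the P450 suicide inhibitor aminobenzotriazole, then dosed 300 mg/kg po 120 min before testing. Left hindpaw mechanical withdrawal threshold read, N = 8 per group. One-way ANOVA with protected t-test against ABT-vehicle incised animals.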

Data set [9] is described as follows: Metabolic stability in rat liver microsomes after 30 mins. Type of data set: ADME, Microsome. The following applies: read-out: Stability.

T1 sequence (P34972 whole entry): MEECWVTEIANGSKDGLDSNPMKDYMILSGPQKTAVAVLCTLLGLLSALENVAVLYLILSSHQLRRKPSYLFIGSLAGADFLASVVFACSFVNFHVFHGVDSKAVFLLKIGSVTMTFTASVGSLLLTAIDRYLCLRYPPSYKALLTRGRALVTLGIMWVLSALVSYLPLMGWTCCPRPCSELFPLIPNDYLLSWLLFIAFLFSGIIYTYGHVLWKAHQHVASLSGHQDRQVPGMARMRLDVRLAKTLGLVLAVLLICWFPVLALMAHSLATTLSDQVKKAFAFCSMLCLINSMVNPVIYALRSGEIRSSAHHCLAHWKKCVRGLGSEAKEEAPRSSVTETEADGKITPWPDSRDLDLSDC
T2 sequence (P21554 whole entry): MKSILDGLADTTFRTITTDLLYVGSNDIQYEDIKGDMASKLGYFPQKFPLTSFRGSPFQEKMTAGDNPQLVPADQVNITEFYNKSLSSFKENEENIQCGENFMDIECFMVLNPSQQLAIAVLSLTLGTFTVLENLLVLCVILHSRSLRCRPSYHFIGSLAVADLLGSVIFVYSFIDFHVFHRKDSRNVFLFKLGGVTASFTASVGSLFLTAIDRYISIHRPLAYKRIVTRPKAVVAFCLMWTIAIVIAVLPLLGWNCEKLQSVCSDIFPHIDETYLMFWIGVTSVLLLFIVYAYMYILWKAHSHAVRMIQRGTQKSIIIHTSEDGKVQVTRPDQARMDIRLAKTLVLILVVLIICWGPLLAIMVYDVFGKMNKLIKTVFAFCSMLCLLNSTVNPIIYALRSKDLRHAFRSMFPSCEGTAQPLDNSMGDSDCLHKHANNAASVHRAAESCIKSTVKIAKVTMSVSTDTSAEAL

With `Cc1ccc(C(=O)N[C@H]2C(C)(C)[C@@H]3CC[C@@]2(C)C3)cc1S(=O)(=O)N1CCOCC1`, the inhibition constant Ki in data set [1] is 48 nM; in data set [2] it was 540 nM. Also, the EC50 in [3] was determined as 25 nM. Besides, the Ratio Ki in [4] was 11.
With `Cc1ccc(-c2cc(C(C)(C)C)[nH]n2)cc1S(=O)(=O)N1CCOCC1`, the Ki was determined as 160 nM in [1] and 6990 nM in [2]. The concentration giving a half-maximal response (EC50) in [3] was determined as 130 nM.
As for `Cc1ccc(-c2n[nH]c(CC3CCCCC3)n2)cc1S(=O)(=O)N1CCOCC1`, the results for the Ki in data set [1] and in [2] were 27 nM and 310 nM, respectively. The EC50 in [3] stood at 57 nM. Besides, the Ratio Ki in data set [4] turned out to be 11.
As to `Cc1ccc(-c2nnn[nH]2)cc1S(=O)(=O)N1CCOCC1`, the inhibitory constant (Ki) in [1] and in data set [2] was more than 5000 nM in each case.
With `Cc1ccc(C(=O)NC(C(C)(C)C)C(C)(C)C)cc1S(=O)(=O)N1CCOCC1`, in [4], the Ratio Ki came out at 9.
On to `Cc1ccc(NC(=O)[C@@H]2C[C@@]3(C)CC[C@]2(C)O3)cc1S(=O)(=O)N1CCOCC1`, for which the Ki worked out at 660 nM in data set [1] and 2900 nM in data set [2]. Moreover, the Ratio Ki in [4] was 4.4.
On to `Cc1ccc(-c2nc(C(C)(C)C)cs2)cc1S(=O)(=O)N1CCOCC1`, for which the inhibition constant (Ki) in data set [1] was 5.7 nM; in [2], 260 nM. For the same compound, the EC50 in data set [3] is 21 nM. For the same compound, in data set [4], the Ratio Ki was found to be 47.
For `Cc1ccc(C(=O)N[C@@H]2C(C)(C)[C@@H]3CC[C@@]2(C)C3)cc1S(=O)(=O)N1CCOCC1` the same measures were 3.9 nM, 130 nM, 4.6 nM and 31.
As for `O=C(NCc1ccccc1)c1ccc(Br)c(S(=O)(=O)N2CCOCC2)c1`, the Ki in data set [1] is 800 nM; in data set [2], more than 1000 nM.
Consider `Cc1ccc(NC(=O)C2CCCCC2C)cc1S(=O)(=O)N1CCOCC1` (stereo unspecified), for which the Ki in data set [1] is 14 nM; in [2] it was 1800 nM. Moreover, the EC50 in data set [3] turned out to be 42 nM. In data set [4], the Ratio Ki was 130.
In the case of `Cc1ccc(-c2nc(CC3CCCCC3)cs2)cc1S(=O)(=O)N1CCOCC1`, the Ki came to 23 nM in data set [1] and 390 nM in data set [2]. Further, the EC50 in data set [3] came out at 120 nM. Also, the Ratio Ki in data set [4] is 17.
With `Cc1ccc(-c2cnc(C(C)(C)C)[nH]2)cc1S(=O)(=O)N1CCOCC1`, the Ratio Ki in data set [4] was determined as 9.4.
As to `Cc1ccc(NC(=O)c2ccccc2Cl)cc1S(=O)(=O)N1CCOCC1`, the values for the Ki in data set [1] and in data set [2] were 170 nM and 1100 nM, respectively. The concentration giving a half-maximal response (EC50) in data set [3] was 390 nM. In addition, the Ratio Ki in data set [4] came out at 6.5.
As for `Cc1ccc(NC(=O)C2(C)CCCCC2)cc1S(=O)(=O)N1CCOCC1`, the Ki stood at 35 nM in [1] and 1200 nM in data set [2]. Further, the concentration for a half-maximal effect (EC50) in [3] came to 33 nM. Besides, the Ratio Ki in data set [4] amounted to 34.
For `Cc1ccc(-c2c[nH]c(C(C)(C)C)n2)cc1S(=O)(=O)N1CCOCC1`, the results for the Ki in [1] and in [2] were 81 nM and 770 nM, respectively. Further, the concentration for a half-maximal effect (EC50) in data set [3] worked out at 130 nM.
Take `Cc1ccc(-c2n[nH]c(C(C)(C)C)n2)cc1S(=O)(=O)N1CCOCC1`: the Ki in [1] stood at 100 nM; in data set [2], 530 nM. Moreover, in data set [3], the EC50 stood at 130 nM. In [4], the Ratio Ki is 5.3.
The like results for `Cc1ccc(-c2cc(CC(C)(C)C)[nH]n2)cc1S(=O)(=O)N1CCOCC1` were, in that order, 75 nM, 750 nM, 120 nM and 10.
The like results for `Cc1ccc(NC(=O)[C@H]2C(C)(C)[C@@H]3CC[C@@]2(C)C3)cc1S(=O)(=O)N1CCOCC1` were, in that order, 9.4 nM, 1200 nM, 49 nM and 130.
The like results for `Cc1ccc(NC(=O)c2cccc(Cl)c2)cc1S(=O)(=O)N1CCOCC1` were, in that order, 120 nM, 270 nM, 220 nM and 2.3.
The compound `Cc1ccc(NC(=O)[C@H]2C[C@@]3(C)CC[C@]2(C)O3)cc1S(=O)(=O)N1CCOCC1` came in with an inhibitory constant (Ki) in data set [1] of 2000 nM. Further, the Activity in data set [5] is 44%.
For `Cc1ccc(NC(=O)C(C)(C)C)cc1S(=O)(=O)N1CCOCC1` the same measures were 540 nM and 4.7%.
With `Cc1ccc(-c2noc(CC3CCCCC3)n2)cc1S(=O)(=O)N1CCOCC1`, the values for the Ki in data set [1] and in data set [2] were 130 nM and 740 nM, respectively. In addition, the concentration for a half-maximal effect (EC50) in data set [3] stood at 110 nM. Moreover, the Ratio Ki in [4] came to 5.9.
For `Cc1ccc(NC(=O)C2CCCCC2(C)C)cc1S(=O)(=O)N1CCOCC1` (stereo unspecified) the same measures were 11 nM, 790 nM, 8400 nM and 72.
The like results for `Cc1ccc(NC(=O)[C@@H]2C(C)(C)[C@@H]3CC[C@@]2(C)C3)cc1S(=O)(=O)N1CCOCC1` were, in that order, 1.7 nM, 640 nM, 9.6 nM and 380.
In the case of `Cc1ccc(-c2nc(CC(C)(C)C)cs2)cc1S(=O)(=O)N1CCOCC1`, the results for the inhibition constant (Ki) in [1] and in data set [2] were 5.2 nM and 200 nM, respectively. The half-maximal effective concentration (EC50) in [3] came to 23 nM. Further, the Ratio Ki in data set [4] amounted to 38.
Regarding `Cc1ccc(-c2cc(CC3CCCCC3)[nH]n2)cc1S(=O)(=O)N1CCOCC1`, the figures for the Ki in data set [1] and in [2] were 87 nM and 1400 nM, respectively. In addition, the EC50 in data set [3] came to 190 nM. The Ratio Ki in data set [4] was 16.
As to `Cc1ccc(-c2nnn(CC3CCCCC3)n2)cc1S(=O)(=O)N1CCOCC1`, the figures for the inhibitory constant (Ki) in [1] and in data set [2] were 82 nM and 560 nM, respectively. For the same compound, the EC50 in data set [3] worked out at 78 nM. Further, the Ratio Ki in data set [4] was 6.9.
On to `Cc1ccc(NC(=O)c2ccc(Cl)cc2)cc1S(=O)(=O)N1CCOCC1`, for which the inhibition constant Ki in data set [1] stood at 2900 nM. Also, the Activity in data set [5] worked out at 25%.
`Cc1ccc(-c2nnn(CC(C)(C)C)n2)cc1S(=O)(=O)N1CCOCC1`: the figures for the Ki in [1] and in data set [2] were 17 nM and 130 nM, respectively. The concentration giving a half-maximal response (EC50) in data set [3] was 49 nM. Also, in [4], the Ratio Ki worked out at 7.6.
For `Cc1ccc(NC(=O)C(C)(C(F)(F)F)C(F)(F)F)cc1S(=O)(=O)N1CCOCC1` the same measures were 23 nM, 470 nM, 29 nM and 20.
For `Cc1ccc(-c2nc(C(C)(C)C)c[nH]2)cc1S(=O)(=O)N1CCOCC1` the same measures were 23 nM, 1100 nM, 58 nM and 48.
`Cc1ccc(NC(=O)C2C(C)(C)C2(C)C)cc1S(=O)(=O)N1CCOCC1`: the results for the Ki in data set [1] and in data set [2] were 23 nM and 3400 nM, respectively. Also, the remaining at 0.5 h is 1% in [6] and 2% in data set [9]. The Activity in data set [7] is 183%; in [8], 262%. In data set [3], the concentration for a half-maximal effect (EC50) turned out to be 11 nM. In addition, the Ratio Ki in data set [4] came to 150.
Consider `Cc1ccc(NC(=O)C(C(C)(C)C)C(C)(C)C)cc1S(=O)(=O)N1CCOCC1`, for which the Ki in data set [1] worked out at 11 nM; in data set [2], 1200 nM. The EC50 in data set [3] was found to be 31 nM. Also, in data set [4], the Ratio Ki stood at 110.
Take `Cc1ccc(-c2noc(CC(C)(C)C)n2)cc1S(=O)(=O)N1CCOCC1`: the Ki in [1] is 59 nM; in [2], 270 nM. In data set [3], the 50% effective concentration (EC50) turned out to be 70 nM. Moreover, the Ratio Ki in data set [4] was found to be 4.5.
On to `Cc1ccc(-c2noc(C(C)(C)C)n2)cc1S(=O)(=O)N1CCOCC1`, for which the inhibition constant (Ki) in [1] is 75 nM; in data set [2], 510 nM. Besides, in data set [3], the EC50 turned out to be 77 nM. Besides, the Ratio Ki in data set [4] is 6.8.
The like results for `Cc1ccc(-c2nc(CC(C)(C)C)c[nH]2)cc1S(=O)(=O)N1CCOCC1` were, in that order, 36 nM, 1100 nM, 47 nM and 31.
For `Cc1ccc(-c2n[nH]c(CC(C)(C)C)n2)cc1S(=O)(=O)N1CCOCC1` the same measures were 85 nM, 140 nM, 64 nM and 1.6.
As to `Cc1ccc(NC(=O)C2CCCCC2)cc1S(=O)(=O)N1CCOCC1`, the inhibitory constant (Ki) in data set [1] is 120 nM; in data set [2] it was 1900 nM. Besides, the Ratio Ki in data set [4] was determined as 16.
